The values that follow come from ChEMBL document CHEMBL1138484, “Synthesis and antiviral activity of 7-benzyl-4-hydroxy-1,5-naphthyridin-2(1H)-one HIV integrase inhibitors” (J Med Chem, 2009).

Data set [1] deals with Human immunodeficiency virus. Description: Antiviral activity against pseudotype HIV after 2 days in absence of human serum albumin. As to conditions: Human immunodeficiency virus 1, 48 h. It is filed as functional, organism-based. The procedure, abridged:
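VSV-G-pseudotyped HIV vector carrying luciferase, harvested from transfected 293T cells. Target 293T cells (2 × 10^4 per well) mixed with vector at about 100K CPM and plated onto compounds in DMEM + 10% FCS. Incubated 2 days at 37 °C, 5% CO2. Luciferase read by Steady Glo luminescence. Values are means ± standard error (N > 1).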

Data set [2] is described as follows: Inhibition of HIV recombinant integrase strand transfer assay. Set-up: species or system Human immunodeficiency virus. The procedure, abridged: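 Recombinant integrase (2 µM) preassembled with biotinylated donor DNA on streptavidin SPA beads (MOPS pH 7.2, MgCl₂, DTT, 5 min, 37 °C), then washed. Compound in DMSO (6.7% final) preincubated 60 min at 37 °C. [³H] target DNA added at 7 nM final, strand transfer run 25-45 min at 37 °C, EDTA quench, SPA readout. Mean ± standard error.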

For data set [3], the system named is Human immunodeficiency virus 1. Description: Antiviral activity against HIV1 3B infected in human MT4 cells assessed as inhibition of virus-induced cytopathic effect after 5 days by MTS method. Type of data set: functional, organism-based. As to conditions: Human immunodeficiency virus 1, 3B, MT4, 120 h. The procedure, abridged:
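HIV-1 IIIB infection of MT-4 cells (HTLV-1 transformed) for 1 h at 37 °C, 5% CO2. Cells then added to compounds prediluted in RPMI with FBS and gentamicin; final assay medium had 15% FBS and 10% T-cell growth factor. Incubated 5 days at 37 °C. Virus-induced cytopathic effect read by MTS staining, OD 492 nm. Cytotoxicity measured in parallel.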
(Protection from cytopathic effect is a common read-out in antiviral testing.)

Data set [4] in a line: Cytotoxicity against human MT4 cells after 5 days by MTS assay. It is filed as cell-based. The settings on record: read-out: CCIC50. Summed up: (§1)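 MT-4 cells in RPMI with 15% FBS, 10% T-cell growth factor and 10 µg/mL gentamicin, cultured 5 days at 37 °C, 5% CO₂. Compound-induced cytotoxicity (CCIC50) measured by MTS staining at OD 492 nm, in parallel with the HIV-1 IIIB antiviral MTS readout in the same cell line.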

The test system of data set [5] is Human immunodeficiency virus. Description: Antiviral activity against pseudotype HIV after 2 days in presence 40 mg/mL human serum albumin. It is filed as functional, organism-based. As to conditions: Human immunodeficiency virus 1, 48 h. The procedure, abridged: (§2)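 Pseudotyped HIV luciferase assay in 293T cells (2 × 10^4 per well), 2 days at 37 °C in DMEM + 10% FCS, luminescence read-out. Run with and without added serum protein, 40 mg/mL HSA. Line 5 is the ratio of the IC50 with HSA to the IC50 without.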

The test system of data set [6] is MT4. Description: Cytotoxicity against human MT4 cells up to =>7 uM after 5 days by MTS assay. Type of data set: cell-based. As to conditions: mt4, 120 h. Summed up: as §1
Data set [7] is described as follows: Therapeutic index, ratio of CCIC50 for human MT4 cells to IC50 for HIV1 3B. Type of data set: cell-based. Summed up: as §1
Data set [8] has as its system Human immunodeficiency virus 1. The data set is described as follows: Antiviral activity against HIV1 3B infected in human MT4 cells assessed as inhibition of virus-induced cytopathic effect albumin after 5 days by MTS method in presence of 40 mg/mL human serum albumin. The settings on record: Human immunodeficiency virus 1, 3B, MT4, 120 h. Type of data set: functional, organism-based. Summed up: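 HIV-1 IIIB infection of MT-4 cells for 1 h at 37 °C, then cells added to prediluted compounds in RPMI with 15% FBS, 10% T-cell growth factor, 10 µg/mL gentamicin, plus 40 mg/mL HSA. 5 days at 37 °C, 5% CO₂. Cytopathic effect read by MTS staining at OD 492 nm. Mean ± standard error where N > 1.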

The subject of data set [9] is MT4. Description: Cytotoxicity against human MT4 cells up to 8 to 10 uM after 5 days by MTS assay. It is filed as cell-based. As to conditions: mt4, 120 h. The procedure, abridged: as §1
(In general: Formazan colour is commonly taken as a measure of viable cells.)

The subject of data set [10] is Human immunodeficiency virus. Description: Ratio of IC50 for pseudotype HIV in presence of human serum albumin to IC50 for pseudotype HIV in absence of human serum albumin. It is filed as functional. Summed up: as §2
Data set [11] can be described thus: Volume of distribution at steady state in CD rat at 1 mg/kg, iv. It is filed as ADME, organism-based. Set-up: dose 1 mg/kg, route intravenous. As to conditions: in vivo, read-out: Vdss. Summed up: (§3)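 Male CD rats, n = 2, given 1 mg/kg iv (1 mL/kg, fasted) in 10% DMSO/15% Solutol/75% 0.05 M […]. Blood drawn via implanted venous cannula at timed intervals over 24 h, EDTA plasma analysed by LC/MS/MS.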

For data set [12], the system named is Rattus norvegicus. The data set is described as follows: Hepatic blood flow in CD rat at 1 mg/kg, iv. It is filed as ADME, organism-based, Liver. Set-up: dose 1 mg/kg, route intravenous. The settings on record: in vivo.
The nature of data set [13]: Clearance in CD rat at 1 mg/kg, iv. Set-up: dose 1 mg/kg, route intravenous. Type of data set: ADME, organism-based. As to conditions: in vivo. Summed up:
as §3

A short description of data set [14]: Oral bioavailability in non fasted CD rat at 5 mg/kg. Type of data set: ADME, organism-based. As to conditions: in vivo. Summed up:
(§4)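 Male CD rats, n = 2 per arm, dosed 5 mg/kg po (5 mL/kg) in 10% DMSO/15% Solutol/75% 0.05 M […]. Fasted arm had food removed the evening before and returned 4 h post-dose; other arm nonfasted. Cannula blood sampled over 24 h, EDTA plasma by LC/MS/MS. Bioavailability referenced to the 1 mg/kg iv arm.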

Data set [15] deals with Human immunodeficiency virus 1. The data set is described as follows: Ratio of IC50 for HIV1 3B in presence of human serum albumin to IC50 for HIV1 3B in absence of human serum albumin. It is filed as functional. The procedure, abridged:
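MT-4/HIV-1 IIIB MTS cytopathic-effect assay, 5 days at 37 °C, run in standard medium and again with 40 mg/mL HSA added. The ratio compares the IC50 with HSA to the IC50 without.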

Data set [16] can be described thus: Oral bioavailability in fasted CD rat at 5 mg/kg. It is filed as ADME, organism-based. As to conditions: in vivo. The procedure, abridged: as §4

The structures appear in SMILES notation. pIC50: −log10 of the molar value. A value given as a limit tells only on which side of the number the result lay.

With `CCOC(=O)c1c(O)c2ncc(Cc3ccc(F)cc3)cc2[nH]c1=O`, the pIC50 in [1] is 5.92; in [2] it was 7.89; in data set [3], 5.92.

In the case of `CCOC(=O)c1c(O)c2ncc(Cc3ccc(F)cc3)cc2n(CC2CC2)c1=O`, the values for the negative-log IC50 (pIC50) in data set [1] and in data set [2] were 6.45 and 7.82, respectively.

Consider `CCOC(=O)c1c(O)c2ncc(Cc3ccccc3)cc2[nH]c1=O`, for which, in data set [4], the CC50 at 120 h is 103000 nM. The pIC50 in data set [1] was 5.43; in [2], 8.52; in data set [3], < 4.40.

With `CNC(=O)c1c(O)c2ncc(Cc3ccc(F)cc3)cc2n(C)c1=O`, the pIC50 was 7.24 in [5], 8.85 in data set [1], 8.39 in [2] and 7.96 in data set [3]. The CC50 at 120 h in data set [4] is 20000 nM. For the same compound, the Activity entry in [6] is given as “Non-toxic”.

For `CNC(=O)c1c(O)c2ncc(Cc3ccc(F)cc3)cc2[nH]c1=O`, the pIC50 in [5] is 6.92; in data set [1], 8.47; in [2], 8.22; in [3] it was 7.52. The CC50 at 120 h in data set [4] was > 8000 nM. Further, in data set [6], the Activity result is on record as “Non-toxic”. Also, in data set [7], the selectivity ratio is > 100.

Consider `CCNC(=O)c1c(O)c2ncc(Cc3ccc(F)cc3)cc2n(C)c1=O`, for which the pIC50 was 6.18 in data set [5]; 8.80 in data set [1]; 5.40 in [8]; 8.40 in data set [2]; 8.46 in data set [3]. The CC50 at 120 h in data set [4] was > 50000 nM. In [6], the Activity entry is “Non-toxic”.

Consider `COCCNC(=O)c1c(O)c2ncc(Cc3ccc(F)cc3)cc2[nH]c1=O`, for which the negative logarithm of the IC50 (pIC50) in data set [5] is 7.44; in data set [1], 8.38; in data set [2] it was 8.30; in [3], 7.44. In data set [4], the CC50 at 120 h was > 8000 nM. The Activity result in data set [9] was “Non-toxic”.

As for `COCCNC(=O)c1c(O)c2ncc(Cc3ccccc3)cc2[nH]c1=O`, the negative logarithm of the IC50 (pIC50) in data set [5] is 7.23; in data set [1], 7.85; in data set [2], 8.15; in data set [3] it was 7.04. Further, the CC50 at 120 h in data set [4] was > 10000 nM. In addition, the Activity entry in [9] was “Non-toxic”.

As to `COC(=O)c1c(O)c2ncc(Cc3ccccc3)cc2[nH]c1=O`, the CC50 at 120 h in data set [4] was > 125000 nM. The pIC50 in data set [1] is 4.85; in [2], 8.10; in data set [3], < 3.90.

For `CCOC(=O)c1c(O)c2ncc(Cc3ccc(F)cc3)cc2n(CC(C)C)c1=O`, the negative logarithm of the IC50 (pIC50) in [1] was 6.81; in data set [2], 7.66.

In the case of `O=C(NC1CC1)c1c(O)c2ncc(Cc3ccc(F)cc3)cc2[nH]c1=O`, the pIC50 is < 4.85 in data set [5], 8.10 in data set [1], 8.00 in [2] and 7.11 in data set [3]. Moreover, in [4], the CC50 at 120 h is > 8000 nM. The Activity entry in data set [6] is recorded as “Non-toxic”. The selectivity ratio in [7] is > 100.

As to `NC(=O)c1c(O)c2ncc(Cc3ccc(F)cc3)cc2[nH]c1=O`, the pIC50 in data set [5] is 6.18; in [1], 7.18; in [2] it was 7.35. For the same compound, the “Ratio IC50” value in data set [10] was 10.

Take `CCOC(=O)c1c(O)c2ncc(Cc3ccc(F)cc3)cc2n(C)c1=O`: the negative logarithm of the IC50 (pIC50) in data set [5] is 4.92; in data set [1], 7.11; in data set [2] it was 8.22; in [3] it was 5.89. The CC50 at 120 h in data set [4] was found to be 6000 nM.

Turning to `COC(=O)c1c(O)c2ncccc2[nH]c1=O`, in [4], the CC50 at 120 h is > 125000 nM. Also, the negative-log IC50 (pIC50) in data set [1] was < 4.85; in [2], < 3.30; in data set [3], < 3.90.

Take `CC(C)CNC(=O)c1c(O)c2ncc(Cc3ccc(F)cc3)cc2[nH]c1=O`: the pIC50 in data set [5] is 5.60; in [1] it was 8.40; in [2], 8.22; in data set [3], 7.17. The CC50 at 120 h in [4] amounted to 7000 nM. Moreover, in data set [6], the Activity result is recorded as “Non-toxic”. In data set [7], the selectivity ratio was > 100.

As to `COCCNC(=O)c1c(O)c2ncc(Cc3ccc(F)cc3)cc2n(C)c1=O`, in data set [11], the Vd stood at 0.6 L/kg. Also, the pIC50 in data set [5] was 7.30; in [1], 8.70; in data set [8], 7.32; in data set [2] it was 8.40; in [3] it was 8.30. In data set [4], the CC50 at 120 h is > 20000 nM. The QH in data set [12] is given as 20%. Moreover, in data set [13], the clearance was 11.8 mL/min/kg. Also, the bioavailability is 20% in data set [14] and 25% in [16]. Also, in data set [15], the “Ratio IC50” value is given as <10.

A word on the pIC50: it is the negative decadic logarithm of the IC50, by convention in mol/L. What is called clearance is the rate of elimination divided by the concentration. A higher clearance goes with a high capacity for elimination. A word on the bioavailability: it is the share of a dose that reaches the circulation, judged against a reference dose that is usually intravenous. Low readings indicate little systemic uptake, high ones much systemic uptake.
